Converted amounts (≈) assume the structure as drawn. The source made the active and inactive calls. The rule behind the calls is not given here.
Legend:
[1] = tested on: Staphylococcus aureus; experiment: Antimicrobial activity against Staphylococcus aureus ATCC 11632 after 24 hrs by broth micro serial dilution method; type: functional; conditions: ATCC 11632, 24 h
Method in brief: (§1)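 This was broth microdilution in autoclaved Mueller-Hinton broth. 150 µL of compound per well was serially diluted […], and 50 µL of test organism was added. Plates were incubated 24 h at 37 °C and optical density was read.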

[2] = tested on: HCT-116; experiment: Cytotoxicity against human HCT116 cells after 24 hrs by MTT assay; type: functional, cell-based
Method in brief: (§2)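 The MTT assay seeded 5 × 10⁴ cells per well and grew them 24 h in RPMI 1640 with compound at 2.5–200 µM. Medium without cells was the blank and adriamycin the positive control. MTT was added for 4 h at 37 °C, formazan was solubilised, and absorbance was read at 570 nm. IC50 is the concentration that cuts viability 50% against untreated cells.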

[3] = tested on: Aspergillus niger; experiment: Antifungal activity against Aspergillus niger MTCC 1108 assessed as zone of inhibition at 20 uM after 48 hrs by disc diffusion method; type: functional
Method in brief: (§3)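 Spores from 4-day potato dextrose agar cultures, suspended in sterile water at 1.5 × 10⁵ CFU/mL. 0.2 mL was spread on potato dextrose agar. 5 mm filter-paper discs soaked with test compound were laid on the lawn. Incubation was 48 h at 28 °C, then the inhibition zone was measured in mm. Fluconazole was the positive control and acetone the negative control.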

[4] = tested on: QG-56; experiment: Cytotoxicity against human QG56 cells after 24 hrs by MTT assay; type: functional, cell-based; method in brief: as §2
[5] = tested on: Bacillus cereus; experiment: Antimicrobial activity against Bacillus cereus MTCC 7350 after 24 hrs by broth micro serial dilution method; type: functional; conditions: MTCC 7350, 24 h; method in brief: as §1
[6] = tested on: Curvularia lunata; experiment: Antifungal activity against Curvularia lunata MTCC 581 assessed as zone of inhibition at 20 uM after 48 hrs by disc diffusion method; type: functional; conditions: MTCC 581, 48 h, read-out: IZ; method in brief: as §3
[7] = tested on: Pseudomonas aeruginosa; experiment: Antimicrobial activity against Pseudomonas aeruginosa ATCC 15499 assessed as diameter of inhibition zone at 20 uM after 24 hrs by Kirby -Baur disc diffusion method; type: functional; conditions: ATCC 15499, 24 h, read-out: DIZ
Method in brief: (§4)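 Kirby-Bauer disc diffusion was used. Acetone stocks (160 µM) were serially doubled down to 80, 40 and 20 µM. 4 µL of each went onto 5 mm sterile paper discs, which were dried 30 min at 50 °C. Inoculum was 1.5 × 10⁸ CFU/mL diluted to 3 × 10² CFU/mL, and 50 µL was spread on Mueller-Hinton agar. After 24 h at 37 °C the inhibition-zone diameter was measured. Ciprofloxacin served as positive control.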

[8] = tested on: Aspergillus niger; experiment: Antifungal activity against Aspergillus niger MTCC 1108 after 48 hrs; type: functional; conditions: MTCC 1108, 48 h
[9] = tested on: Escherichia coli; experiment: Antimicrobial activity against Escherichia coli ATCC 35218 assessed as diameter of inhibition zone at 20 uM after 24 hrs by Kirby -Baur disc diffusion method; type: functional; conditions: ATCC 35218, 24 h, read-out: DIZ; method in brief: as §4
[10] = tested on: Aspergillus flavus; experiment: Antifungal activity against Aspergillus flavus MTCC 1021 assessed as zone of inhibition at 20 uM after 48 hrs by disc diffusion method; type: functional; method in brief: as §3
[11] = tested on: Staphylococcus aureus; experiment: Antimicrobial activity against Staphylococcus aureus ATCC 11632 assessed as diameter of inhibition zone at 20 uM after 24 hrs by Kirby -Baur disc diffusion method; type: functional; conditions: ATCC 11632, 24 h, read-out: DIZ; method in brief: as §4
[12] = tested on: Trichoderma viride; experiment: Antifungal activity against Trichoderma viride MTCC 1107 after 48 hrs; type: functional; conditions: MTCC 1107, 48 h
[13] = tested on: Escherichia coli; experiment: Antimicrobial activity against Escherichia coli ATCC 35218 assessed as diameter of inhibition zone at 80 uM after 24 hrs by Kirby -Baur disc diffusion method; type: functional; conditions: ATCC 35218, 24 h, read-out: DIZ; method in brief: as §4
[14] = tested on: Staphylococcus aureus; experiment: Antimicrobial activity against Staphylococcus aureus ATCC 11632 assessed as diameter of inhibition zone at 40 uM after 24 hrs by Kirby -Baur disc diffusion method; type: functional; conditions: ATCC 11632, 24 h, read-out: DIZ; method in brief: as §4
[15] = tested on: Aspergillus flavus; experiment: Antifungal activity against Aspergillus flavus MTCC 1021 assessed as zone of inhibition at 80 uM after 48 hrs by disc diffusion method; type: functional; conditions: MTCC 1021, 48 h, read-out: IZ; method in brief: as §3
[16] = tested on: Salmonella typhi; experiment: Antimicrobial activity against Salmonella typhi ATCC 23564 assessed as diameter of inhibition zone at 80 uM after 24 hrs by Kirby -Baur disc diffusion method; type: functional, Salmonella enterica subsp. enterica serovar Typhi; conditions: Salmonella enterica, ATCC 23564, 24 h; read-out: DIZ
[17] = tested on: Trichoderma viride; experiment: Antifungal activity against Trichoderma viride MTCC 1107 assessed as zone of inhibition at 80 uM after 48 hrs by disc diffusion method; type: functional; conditions: MTCC 1107, 48 h, read-out: IZ; method in brief: as §3
[18] = tested on: Trichoderma viride; experiment: Antifungal activity against Trichoderma viride MTCC 1107 assessed as zone of inhibition at 20 uM after 48 hrs by disc diffusion method; type: functional; conditions: MTCC 1107, 48 h, read-out: IZ; method in brief: as §3
[19] = tested on: HepG2; experiment: Cytotoxicity against human HepG2 cells after 24 hrs by MTT assay; type: functional, cell-based; method in brief: as §2
[20] = tested on: Bacillus cereus; experiment: Antimicrobial activity against Bacillus cereus MTCC 7350 assessed as diameter of inhibition zone at 80 uM after 24 hrs by Kirby -Baur disc diffusion method; type: functional; conditions: MTCC 7350, 24 h, read-out: DIZ; method in brief: as §4
[21] = tested on: Escherichia coli; experiment: Antimicrobial activity against Escherichia coli ATCC 35218 assessed as diameter of inhibition zone at 40 uM after 24 hrs by Kirby -Baur disc diffusion method; type: functional; conditions: ATCC 35218, 24 h, read-out: DIZ; method in brief: as §4
[22] = tested on: Curvularia lunata; experiment: Antifungal activity against Curvularia lunata MTCC 581 assessed as zone of inhibition at 40 uM after 48 hrs by disc diffusion method; type: functional; conditions: MTCC 581, 48 h, read-out: IZ; method in brief: as §3
[23] = tested on: Escherichia coli; experiment: Antimicrobial activity against Escherichia coli ATCC 35218 after 24 hrs by broth micro serial dilution method; type: functional; conditions: ATCC 35218, 24 h; method in brief: as §1
[24] = tested on: Salmonella typhi; experiment: Antimicrobial activity against Salmonella typhi ATCC 23564 assessed as diameter of inhibition zone at 20 uM after 24 hrs by Kirby -Baur disc diffusion method; type: functional, Salmonella enterica subsp. enterica serovar Typhi; conditions: Salmonella enterica, ATCC 23564, 24 h; read-out: DIZ
[25] = tested on: Bacillus cereus; experiment: Antimicrobial activity against Bacillus cereus MTCC 7350 assessed as diameter of inhibition zone at 40 uM after 24 hrs by Kirby -Baur disc diffusion method; type: functional; conditions: MTCC 7350, 24 h, read-out: DIZ; method in brief: as §4
[26] = tested on: Staphylococcus aureus; experiment: Antimicrobial activity against Staphylococcus aureus ATCC 11632 assessed as diameter of inhibition zone at 80 uM after 24 hrs by Kirby -Baur disc diffusion method; type: functional; conditions: ATCC 11632, 24 h, read-out: DIZ; method in brief: as §4
[27] = tested on: Pseudomonas aeruginosa; experiment: Antimicrobial activity against Pseudomonas aeruginosa ATCC 15499 assessed as diameter of inhibition zone at 80 uM after 24 hrs by Kirby -Baur disc diffusion method; type: functional; conditions: ATCC 15499, 24 h, read-out: DIZ; method in brief: as §4
[28] = tested on: Aspergillus niger; experiment: Antifungal activity against Aspergillus niger MTCC 1108 assessed as zone of inhibition at 80 uM after 48 hrs by disc diffusion method; type: functional; conditions: MTCC 1108, 48 h, read-out: IZ; method in brief: as §3
[29] = tested on: Mus musculus; experiment: Antiinflammatory activity in mouse assessed as inhibition of carrageenan-induced increase in paw volume at 200 mg/kg administered 1 hr prior to carrageenan challenge measured after 3 hrs relative to control; type: functional
Method in brief: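 Mice were fasted 2 h and placed in groups of five. Controls received saline i.p. Phenylbutazone was given at 100 mg/kg i.p., curcumin at 200 mg/kg i.p., and derivatives at 200 mg/kg. After 1 h, 0.1 mL of 1% carrageenan in saline was injected subplantar into the right hind paw. Paw volume was followed by plethysmometer for 3 h, and % inhibition was calculated as (Vc − Vt)/Vc × 100.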

[30] = tested on: Trichoderma viride; experiment: Antifungal activity against Trichoderma viride MTCC 1107 assessed as zone of inhibition at 40 uM after 48 hrs by disc diffusion method; type: functional; conditions: MTCC 1107, 48 h, read-out: IZ; method in brief: as §3
[31] = tested on: Bacillus cereus; experiment: Antimicrobial activity against Bacillus cereus MTCC 7350 assessed as diameter of inhibition zone at 20 uM after 24 hrs by Kirby -Baur disc diffusion method; type: functional; conditions: MTCC 7350, 24 h, read-out: DIZ; method in brief: as §4
[32] = tested on: Pseudomonas aeruginosa; experiment: Antimicrobial activity against Pseudomonas aeruginosa ATCC 15499 after 24 hrs by broth micro serial dilution method; type: functional; conditions: ATCC 15499, 24 h; method in brief: as §1
[33] = tested on: Aspergillus flavus; experiment: Antifungal activity against Aspergillus flavus MTCC 1021 assessed as zone of inhibition at 40 uM after 48 hrs by disc diffusion method; type: functional; conditions: MTCC 1021, 48 h, read-out: IZ; method in brief: as §3
[34] = tested on: Salmonella typhi; experiment: Antimicrobial activity against Salmonella typhi ATCC 23564 assessed as diameter of inhibition zone at 40 uM after 24 hrs by Kirby -Baur disc diffusion method; type: functional, Salmonella enterica subsp. enterica serovar Typhi; conditions: Salmonella enterica, ATCC 23564, 24 h; read-out: DIZ
[35] = tested on: Salmonella typhi; experiment: Antimicrobial activity against Salmonella typhi ATCC 23564 after 24 hrs by broth micro serial dilution method; type: functional, Salmonella enterica subsp. enterica serovar Typhi; conditions: Salmonella enterica, ATCC 23564, 24 h
[36] = tested on: Aspergillus flavus; experiment: Antifungal activity against Aspergillus flavus MTCC 1021 after 48 hrs; type: functional; conditions: MTCC 1021, 48 h
[37] = tested on: Curvularia lunata; experiment: Antifungal activity against Curvularia lunata MTCC 581 after 48 hrs; type: functional; conditions: MTCC 581, 48 h
[38] = tested on: Curvularia lunata; experiment: Antifungal activity against Curvularia lunata MTCC 581 assessed as zone of inhibition at 80 uM after 48 hrs by disc diffusion method; type: functional; conditions: MTCC 581, 48 h, read-out: IZ; method in brief: as §3
[39] = tested on: HeLa; experiment: Cytotoxicity against human HeLa cells after 24 hrs by MTT assay; type: functional, cell-based; method in brief: as §2
[40] = tested on: Aspergillus niger; experiment: Antifungal activity against Aspergillus niger MTCC 1108 assessed as zone of inhibition at 40 uM after 48 hrs by disc diffusion method; type: functional; conditions: MTCC 1108, 48 h, read-out: IZ; method in brief: as §3
[41] = tested on: Pseudomonas aeruginosa; experiment: Antimicrobial activity against Pseudomonas aeruginosa ATCC 15499 assessed as diameter of inhibition zone at 40 uM after 24 hrs by Kirby -Baur disc diffusion method; type: functional; conditions: ATCC 15499, 24 h, read-out: DIZ; method in brief: as §4

COc1cc(/C=C/C(CC(/C=C/c2ccc(O)c(OC)c2)=N/c2ccc(S(=O)(=O)Nc3ccccn3)cc2)=N\c2ccc(S(=O)(=O)Nc3ccccn3)cc2)ccc1O
MIC [1]: 40 µM (≈ 33.2 µg/mL)
IC50 [2]: 50 µM
inhibition zone (IZ) [3]: inactive
IC50 [4]: 100 µM
MIC [5]: 40 µM (≈ 33.2 µg/mL)
zone of inhibition at 20 µM [6]: 9 mm
zone of inhibition at 20 µM [7]: 13 mm
MIC [8]: 80 µM (≈ 66.5 µg/mL)
zone of inhibition at 20 µM [9]: 12 mm
inhibition zone (IZ) [10]: inactive
zone of inhibition at 20 µM [11]: 13 mm
MIC [12]: 20 µM (≈ 16.6 µg/mL)
zone of inhibition at 80 µM [13]: 17 mm
zone of inhibition at 40 µM [14]: 17 mm
zone of inhibition at 80 µM [15]: 11 mm
zone of inhibition at 80 µM [16]: 19 mm
zone of inhibition at 80 µM [17]: 17 mm
zone of inhibition at 20 µM [18]: 10 mm
IC50 [19]: 100 µM
zone of inhibition at 80 µM [20]: 18 mm
zone of inhibition at 40 µM [21]: 16 mm
zone of inhibition at 40 µM [22]: 9 mm
MIC [23]: 40 µM (≈ 33.2 µg/mL)
zone of inhibition at 20 µM [24]: 12 mm
zone of inhibition at 40 µM [25]: 15 mm
zone of inhibition at 80 µM [26]: 19 mm
zone of inhibition at 80 µM [27]: 18 mm
zone of inhibition at 80 µM [28]: 12 mm
inhibition in vivo at 200 mg/kg [29]: 9.6%
zone of inhibition at 40 µM [30]: 13 mm
zone of inhibition at 20 µM [31]: 10 mm
MIC [32]: 40 µM (≈ 33.2 µg/mL)
zone of inhibition at 40 µM [33]: 9 mm
zone of inhibition at 40 µM [34]: 17 mm
MIC [35]: 40 µM (≈ 33.2 µg/mL)
MIC [36]: > 80 µM
MIC [37]: 80 µM (≈ 66.5 µg/mL)
zone of inhibition at 80 µM [38]: 12 mm
IC50 [39]: 50 µM
zone of inhibition at 40 µM [40]: 9 mm
zone of inhibition at 40 µM [41]: 16 mm
